S100A4 inh HTS: blocks human S100A4 binding to myosin IIA peptide | P26447 | AID 652163 | inhibition, % at 10.7 µM | 360,000 tested, 0.14% active | S100A4/TAMRA-MyoIIA peptide fluorescence polarization;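 active means mean inhibition of at least 70% across replicates, with every replicate also reaching that level; inconclusive means mean inhibition reaches 70% but some replicates fall short; inactive means mean inhibition below 70%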
Target sequence (P26447 whole entry, looked up): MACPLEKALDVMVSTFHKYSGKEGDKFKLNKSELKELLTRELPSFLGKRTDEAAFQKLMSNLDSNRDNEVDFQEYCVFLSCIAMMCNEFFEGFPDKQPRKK
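Compound dosing: one dose per compound; test system: human S100A4 monomer with TAMRA-labelled myosin IIA peptide; probe or stimulus: TAMRA-labelled myosin IIA heavy-chain peptide probe, 5 nM; medium: HEPES buffer with Ca2+, pH 7.2; schedule: 5 min incubation before reading; benchmarks: neutral control DMSO, positive control TFP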
dFosB act: enhances mouse delta FosB homodimer DNA binding; P13346; purified delta FosB, TAMRA-CDK5 oligo fluorescence polarization; percent of positive-control signal above neutral wells; activation, % at 25 µM; 340,000 tested, 0.99% active;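 active means mean activation above about 17%, with every replicate also reaching it, limit read from the data, passing the limit was not always enough; inconclusive means only one of the two conditions met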
Target sequence (P13346 whole entry, looked up): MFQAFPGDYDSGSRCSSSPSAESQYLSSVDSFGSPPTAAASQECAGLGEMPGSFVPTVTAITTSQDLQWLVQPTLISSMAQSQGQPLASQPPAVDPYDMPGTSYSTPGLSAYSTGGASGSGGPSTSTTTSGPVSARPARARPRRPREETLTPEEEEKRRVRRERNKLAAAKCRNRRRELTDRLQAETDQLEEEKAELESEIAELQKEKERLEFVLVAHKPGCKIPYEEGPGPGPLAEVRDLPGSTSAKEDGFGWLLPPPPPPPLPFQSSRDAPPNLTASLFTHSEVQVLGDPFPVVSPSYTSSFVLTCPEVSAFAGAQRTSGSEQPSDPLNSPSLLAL
FGF22 binding: FGF22 (human) thermal shift binding. recombinant FGF22 thermal shift, SYPRO orange fluorescence; percent of sucrose octasulfate shift, DMSO zero. activity (Tm shift, normalised), % at 9.99 µM. 340,000 tested, 1.5% active;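 active means mean Tm shift, scaled 0 neutral to 100 positive control, at about 1.3% or above, every replicate too, limit read from the data; inconclusive means no clear call, values can overlap the other calls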
Target sequence (Q9HCT0 whole entry, looked up): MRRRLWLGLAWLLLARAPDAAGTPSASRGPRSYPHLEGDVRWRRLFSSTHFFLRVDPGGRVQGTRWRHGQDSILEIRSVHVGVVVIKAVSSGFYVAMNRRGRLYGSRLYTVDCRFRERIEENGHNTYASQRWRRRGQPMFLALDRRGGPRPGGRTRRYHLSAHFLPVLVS
CFTR F508del cor: CFTR F508del correction in bronchial cells; CFBE cells, YFP halide quenching; stimulated with forskolin plus potentiator P3; % fluorescence drop versus neutral controls; activity (quench increase), % at 7.58 µM; 350,000 tested, 0.36% active; AID 720511;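 active means mean added fluorescence quench of at least 8% versus neutral control, with both replicates also reaching 8%; inconclusive means only one of the mean or replicate conditions met; inactive means mean below 8% and not both replicates reaching 8%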;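 further: cells transiently co-express mutant CFTR-F508del with the halide-sensitive YFP; corrector assay measuring rescue of mutant channel to the surface after 24 h compound exposure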
* marks the source's active call; other numbers are inactive results; ? = inconclusive; · = no result given. This is a sample that favours compounds with a hit; in the whole collection about 2.2% have one here.

SMILES | S100A4 inh HTS | dFosB act | FGF22 binding | CFTR F508del cor
O=C(CCCCCn1c(=S)[nH]c2ccc(N3CCOCC3)cc2c1=O)NC1CCN(Cc2ccccc2)CC1 | -30.5 | 1.1 | 41.6 | 0.6
Cc1oc(-c2ccccc2Cl)nc1CSCC(=O)O | 186.3* | 1.3 | -0.1 | 1.0
N#CCCN(C(=O)COC(=O)c1cc(=O)c2ccccc2o1)c1ccccc1 | 4.9 | -2.4 | · | 12.9*
CN1/C(=C\C(=O)c2cccnc2)C(C)(C)c2ccccc21 | -4.0 | 1.4 | 0.6 | 3.2
CC(C)N(Cc1nccn1C)C(=O)CCc1nnc(CCCc2ccccc2)o1 | -2.2 | 7.7 | 44.5* | 1.4
C[C@@H]1CN([C@@H](C)CO)C(=O)c2cc(NC(=O)CCCN(C)C)ccc2O[C@H]1CN(C)S(=O)(=O)c1ccccc1 | 2.5 | · | 0.2 | 0.5
O=C(CCN1C(=O)/C(=C/c2ccccc2Cl)SC1=S)NNC(=O)c1cccnc1 | 1.6 | 2.2 | 0.0 | 0.0
Cc1noc(C)c1NC(=O)Nc1cccc2c1O[C@@H](CN(C)Cc1ccc(C(=O)Nc3ccccc3N)cc1)[C@@H](C)CN([C@@H](C)CO)C2=O | -3.1 | · | -0.1 | -2.4
CC(C)NC(=O)Nc1ccc2c(c1)C(=O)N([C@H](C)CO)C[C@@H](C)[C@@H](CN(C)S(=O)(=O)c1cccs1)OCCCC[C@H](C)O2 | -8.0 | · | -0.7 | -0.9
Cc1ccc(CNC(=O)C(=O)NCC2OCCN2C(=O)c2ccc3c(c2)OCO3)cc1 (configuration not stated) | -7.0 | 16.9* | 0.2 | -0.1
O=S(=O)(c1cccc2cccnc12)N1CCCc2ccccc21 | -1.9 | -6.8 | 43.2* | -1.1
Cn1cnc(CCNC(=O)C[C@H]2CC[C@H]3[C@@H](COC[C@@H](O)CN3C(=O)C3CC3)O2)c1 | 85.3* | · | -0.7 | 2.9
COc1ccc(/C=C/C(=O)Nc2ccccc2)cc1OC | 25.9 | -1.7 | -0.5 | 3.7
CC(C)CC1NC(=O)N(CCCCN2C(=O)c3ccccc3C2=O)C1=O (configuration not stated) | -1.3 | 2.3 | 43.5* | -0.8
O=C(CCSc1ccccc1)NCCSCc1ccccc1 | 6.1 | 0.8 | 0.2 | ·
CC(=O)N(C)C[C@@H]1Oc2cc(C#CC(C)(C)O)ccc2S(=O)(=O)N([C@H](C)CO)C[C@@H]1C | -9.6 | · | -0.4 | -0.6
C[C@@H]1CN([C@@H](C)CO)C(=O)c2cccc(NC(=O)C3CC3)c2O[C@@H]1CN(C)S(=O)(=O)c1ccc(Cl)cc1 | 4.6 | · | 0.0 | 2.5
O=C(CN(c1ccc2c(c1)OCCO2)S(=O)(=O)c1ccccc1)N1CCN(Cc2ccccc2)CC1 | 0.0 | -5.4 | 43.5* | 1.8
COc1cc(NC(C)=O)ccc1-c1cc2ccccc2oc1=O | 4.7 | -10.0 | 0.3 | 0.3
COCCSc1ccccc1C(=O)N1CCc2ccccc2C1 | -0.8 | 2.3 | 42.9* | 0.7
O=C(Cn1cnc2c(oc3ccccc32)c1=O)NCc1ccccc1 | 2.3 | -11.5 | -0.2 | 4.0
C[C@H](CO)N1C[C@H](C)[C@@H](CN(C)S(=O)(=O)c2ccccc2)Oc2ccc(NC(=O)CCCN(C)C)cc2C1=O | 5.9 | · | -0.1 | 2.4
C[C@@H]1CCCCO[C@@H](CN(C)S(=O)(=O)c2cn(C)cn2)[C@@H](C)CN([C@H](C)CO)C(=O)c2cc(NS(=O)(=O)c3ccc(Cl)cc3)ccc2O1 | 103.1* | · | -0.5 | -0.6
CN(C)Cc1c(-c2ccc(Cl)cc2)nc2ccc(Cl)cn12 | -2.4 | -1.1 | 43.3* | 0.9
O=C(NNS(=O)(=O)c1ccc(Br)cc1)c1sccc1-n1cccc1 | 1.9 | -3.4 | 43.6* | -3.9
SMILES | S100A4 inh HTS | dFosB act | FGF22 binding | CFTR F508del cor
O=C(O)c1cccc(NC(=S)NC(NC(=O)c2cccc([N+](=O)[O-])c2)C(Cl)(Cl)Cl)c1 (configuration not stated) | -2.9 | -5.4 | 2.8* | 1.9
CC1NC2(C(=O)N(Cc3ccccc3)c3ccccc32)C2C(=O)N(c3ccccc3)C(=O)C12 (configuration not stated) | 85.6* | -6.5 | -0.1 | 1.6
Cc1ccc2c(nc3s/c(=C\c4ccc(-c5ccccc5C(=O)O)o4)c(=O)n32)c1C | 84.5* | -26.9 | -0.1 | -1.7
COc1cccc(C2=NNC(=NCc3ccccc3)SC2)c1 | -22.1 | -11.8 | -0.2 | 3.5
CN(C)CC(=O)N1CC2(C1)[C@@H](c1ccccc1)[C@@H](CO)N2S(C)(=O)=O | 90.6* | · | -0.7 | 1.7
O=C(CCN1CCCCC1)N[C@H]1CC[C@H](CCn2cc(-c3ccccc3)nn2)O[C@@H]1CO | 124.2* | · | -0.5 | -2.3
COc1cccc(Nc2nc(NCC3CCCO3)c3ccccc3n2)c1 (configuration not stated) | · | -6.1 | · | ·
C[C@@H](C(=O)N(C)C[C@@H]1OCc2ccccc2-c2ccccc2C(=O)N([C@@H](C)CO)C[C@@H]1C)c1ccccc1 | 8.0 | · | 0.3 | -1.2
C[C@H](CO)N1C[C@H](C)[C@@H](CN(C)C(=O)c2ccccc2)OCCCC[C@H](C)Oc2ccc(NC(=O)Cc3ccccc3)cc2C1=O | 5.4 | · | -0.1 | -1.4
Cc1c(NC(=O)COc2cccc(Cl)c2Cl)c(=O)n(-c2ccccc2)n1C | 0.2 | -4.0 | 42.9* | -1.4
N#Cc1cccc(NC(=O)CSc2nnc(-c3n[nH]c4ccccc34)o2)c1 | 0.6 | ? | 1.9* | 2.0
COc1ccc(/C(C)=N/NC(=O)c2cccc(S(=O)(=O)N3CCCC3)c2)c(O)c1 | -5.8 | -1.5 | -0.1 | 9.8*
Cc1cccc(NC(=S)NC(=O)/C=C/c2ccco2)c1 | -8.1 | -10.7 | 1.4* | ?
N#Cc1c(SCC(N)=O)nc2c(c1-c1ccncc1)CCCC2 | -2.1 | -0.5 | -0.2 | 0.9
CC1=Nc2ccccc2N=C(N)C1c1ccccc1 (configuration not stated) | -4.2 | -10.9 | 43.6* | -0.7
O=C1CN(S(=O)(=O)Cc2ccccc2)C[C@@H]2[C@@H](c3ccc(C#Cc4cccc(F)c4)cc3)[C@H](CO)N12 | 1.0 | · | · | 8.1*
CC12CCC3c4ccc(O)cc4CCC3C1CCC2=O (configuration not stated) | -2.2 | 10.1 | -0.3 | 9.4*
O=C(C[C@H]1C=C[C@@H](NC(=O)c2ccc(F)cc2)[C@H](CO)O1)NCc1ccncn1 | 5.9 | · | 0.3 | -0.4
Cc1ccc(S(=O)(=O)N2CCOCC2)cc1NC(=O)CSc1n[nH]c(N)n1 | -12.7 | -6.5 | 0.4 | 17.7*
CCC(=O)N1CC2(C1)CN(CC1CCOCC1)[C@H](CO)c1c2c2ccc(OC)cc2n1C | 59.8 | · | -0.4 | 4.0
CC(=O)OC1CC2(C)C(C(C)=O)CCC2C2CCC3=CC(=O)CCC3(C)C12 (configuration not stated) | -1.3 | -9.6 | 43.3* | 1.2
CC(C)(C)NC(=O)c1cccc2c1-c1ccccc1C2=O | -4.0 | 3.8 | -0.1 | 10.1*
O=C(NCCCN1CCCC1)Nc1ccc(F)cc1 | -3.0 | 5.4 | 0.0 | -3.2
COc1ccc(-c2cc(C(=O)Nc3ccc4c(c3)OCO4)no2)cc1OC | 1.6 | 7.2 | 0.2 | 0.1
COc1ccc(S(=O)(=O)Nc2ccc3c(c2)C(=O)N([C@H](C)CO)C[C@@H](C)[C@@H](CN(C)Cc2ccc(C(=O)O)cc2)O3)cc1 | 3.5 | · | 0.5 | -1.9
CC(C)NC(=O)Nc1ccc2c(c1)CC(=O)N([C@@H](C)CO)C[C@H](C)[C@@H](CN(C)Cc1ccc(C(=O)O)cc1)O2 | 4.5 | · | -0.2 | -1.6
